From PMC3584523 (International Journal of Oncology, 2011)
pEC50, pIC50: −log10 of the molar value. “Also recorded” adds a separate entry of the source.

Experiments:
[1] = target: T1, human recombinant LPA1 receptor (Homo sapiens, UniProt Q92633); assay: Calcium flux assay, antagonism of LPA-induced calcium flux; assay type: cell-based; conditions: for pIC50: read-out: IC50, inhibition of LPA-induced calcium flux, human LPA1-expressing Chem-1 cells, 1 μM Oleoyl LPA
[2] = target: T1, human recombinant LPA1 receptor; assay: Calcium flux assay, LPA1 agonist activity; assay type: cell-based; conditions: human LPA1-expressing Chem-1 cells; for agonist activity at the LPA1 receptor (calcium flux): 0.0045–10 μM
Method in brief: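 Chem-1 stable cell line expressing human recombinant LPA1, loaded with Fluo-4 NW. Test compound, the racemic reference or oleoyl-LPA reference agonist was added as an eight-point 3-fold serial dilution starting at 10 μM (0.0045–10 μM), and calcium flux stimulation was measured. The reference agonist's EC80 was derived from its dose-response.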

[3] = Pharmacokinetic study in male CD-1 mice; assay type: in vivo, mouse
Method in brief: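 Male CD-1 mice received test compound in 10% DMA, 5% Cremophor EL and 85% saline. It was given either as an intravenous 5 mg/kg bolus into the jugular vein or by oral gavage at 50 mg/kg. Retro-orbital blood was taken into sodium heparin, n=3 per time point. Plasma was spiked with methanol and lovastatin internal standard, vortexed, centrifuged and measured by LC/MS. Parameters are given as means.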

4T1 cells [4] = assay: Orthotopic 4T1 mammary fat pad model, treatment day 0 to 14; assay type: in vivo, mouse
LPA3 = target: T2, LPA3 (Homo sapiens, UniProt Q9UBY5); assay: Antagonist activity at LPA3; assay type: cell-based; conditions: read-out: IC50, antagonist activity at LPA3
T2 sequence (Q9UBY5 1-353): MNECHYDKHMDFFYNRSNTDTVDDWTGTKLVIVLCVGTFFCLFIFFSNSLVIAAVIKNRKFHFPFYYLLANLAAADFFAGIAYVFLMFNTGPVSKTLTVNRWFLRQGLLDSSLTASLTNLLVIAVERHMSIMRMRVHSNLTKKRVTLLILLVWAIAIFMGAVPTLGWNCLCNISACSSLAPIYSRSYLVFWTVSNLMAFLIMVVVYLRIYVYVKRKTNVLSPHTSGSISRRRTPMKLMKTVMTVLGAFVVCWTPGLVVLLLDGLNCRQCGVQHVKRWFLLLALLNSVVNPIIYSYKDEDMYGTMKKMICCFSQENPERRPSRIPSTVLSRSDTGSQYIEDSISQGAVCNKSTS

4T1 cells [5] = assay: Orthotopic 4T1 model, adjuvant treatment day 15 to 35; assay type: in vivo, mouse; conditions: 25 or 50 mg/kg per os twice daily after tumor resection at day 14
Method in brief: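 To count disseminated tumour cells, marrow was flushed from tibias and femurs and plated in complete medium with 6-thioguanine 10 μM, which only the naturally resistant 4T1 cells survive. After two weeks the clones were fixed, stained and counted, and reported as clones/mm2.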

[6] = test system: 4T1 mouse mammary cancer cells; assay: LPA-induced cell invasion assay; assay type: cell-based; conditions: LPA 5 μM as chemoattractant; Debio 0719 1 and 5 μM; 24 h
Method in brief: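 4T1 cells were grown in DMEM with 10% FBS and penicillin/streptomycin at 37°C, 5% CO2. 2×10^5 cells were placed in the upper compartment of Matrigel-coated 8-μm filter chambers with or without test compound. LPA with 1% FBS was in the lower chamber. After 24 h at 37°C, cells that crossed the filter were fixed, stained and counted in 10 random fields (×40) and reported as cells/mm2.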

[7] = test system: breast cancer cell-mediated bone metastases; conditions: treatment of bone metastatic animals; cited from earlier work

T1 sequence (Q92633 whole entry): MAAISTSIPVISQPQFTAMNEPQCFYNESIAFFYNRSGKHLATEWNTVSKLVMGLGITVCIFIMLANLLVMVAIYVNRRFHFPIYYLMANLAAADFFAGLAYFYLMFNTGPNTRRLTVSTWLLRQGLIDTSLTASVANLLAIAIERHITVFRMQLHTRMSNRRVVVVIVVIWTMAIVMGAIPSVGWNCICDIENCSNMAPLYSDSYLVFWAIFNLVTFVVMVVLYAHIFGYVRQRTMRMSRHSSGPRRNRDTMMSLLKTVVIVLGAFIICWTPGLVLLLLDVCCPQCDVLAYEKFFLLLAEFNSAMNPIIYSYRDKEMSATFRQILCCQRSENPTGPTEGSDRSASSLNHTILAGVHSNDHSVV

Cc1noc(-c2ccc(CSCCC(=O)O)cc2)c1NC(=O)O[C@@H](C)c1ccccc1Cl [Debio 0719-425(S)]
pIC50 [1]: 5.55
agonist activity at the LPA1 receptor (calcium flux) [2]: no agonist activity

CCCCCCCC/C=C\CCCCCCCC(=O)OC[C@@H](O)COP(=O)(O)O [oleoyl LPA, Lysophosphatidic acid (LPA, Oleoyl C18:1), reference compound]
pEC50 ([2]; read-out: EC50, stimulation of calcium flux): 6.31

Cc1noc(-c2ccc(CSCCC(=O)O)cc2)c1NC(=O)O[C@H](C)c1ccccc1Cl [Debio 0719]
tolerability after oral exposure [3]: well tolerated
Plasma clearance ([3]; intravenous 5 mg/kg): 111 mL/min/kg
Time to maximum concentration ([3]; intravenous 5 mg/kg): 0.08 h
plasma concentration by 4 h ([3]; intravenous 5 mg/kg): ~ 1 nM
Bioavailability ([3]; oral 50 mg/kg): 14.41 % EF
Time to maximum concentration ([3]; oral 50 mg/kg): 0.25 h
plasma concentration by 8 h ([3]; oral 50 mg/kg): ~ 10 nM
time of peak plasma concentration ([3]; oral 50 mg/kg): 15 min
oral bioavailability ([3]; oral 50 mg/kg, no unit in text): 14.41
potency relative to Ki16425 at inhibiting LPA1-induced calcium flux ([1]; ratio of IC50 values): 2 fold
pIC50 [1]: 7.22
inhibition of number of lung metastasis foci (4T1 cells [4]; 50 mg/kg per os twice daily, day 0 to 14, sacrifice day 35, p=0.022): 62%
inhibition of total area of lung metastases (4T1 cells [4]; 50 mg/kg per os twice daily, day 0 to 14, sacrifice day 35, p=0.029): 89%
tolerability (mouse weight gain, deleterious effects) (4T1 cells [4]; 25 and 50 mg/kg per os twice daily, day 0 to 14, female BALB/c mice): well tolerated; also recorded: did not induce noticeable deleterious effects
burden (weight) of resected primary tumors vs untreated (4T1 cells [4]; 25 and 50 mg/kg per os twice daily, day 0 to 14, tumors resected day 14): no difference
rescue of 4T1-DTCs from bone marrow (4T1 cells [4]; either high or low dose, day 0 to 14, sacrifice day 35): not able to rescue any 4T1-DTCs
reduction in the area of lung metastasis foci (4T1 cells [4]; lower dosing (25 mg/kg per os twice daily), day 0 to 14, p=0.053): did not reach statistical significance
expression of mitotic marker Ki-67 in primary tumors vs untreated (4T1 cells [4]; per os twice daily, day 0 to 14, immunohistochemistry): similar
pIC50 (LPA3): 6.18
number of 4T1-DTCs rescued from bone marrow vs vehicle (4T1 cells [5]): no statistically significant difference
LPA-induced 4T1 cell invasion [6]: dose-dependently blocked
agonist activity at the LPA1 receptor (calcium flux) [2]: no agonist activity; also recorded: did not demonstrate any agonist effects

Cc1noc(-c2ccc(CSCCC(=O)O)cc2)c1NC(=O)OC(C)c1ccccc1Cl (centres unmarked) [Ki16425, reference compound]
pIC50 [1]: 6.89
progression of bone metastases [7]: inhibits efficiently the progression of bone metastases
pIC50 (LPA3): 5.64
agonist activity at the LPA1 receptor (calcium flux) [2]: no agonist activity
